Results: ChEMBL document CHEMBL4715682, “Potent trifluoromethoxy, trifluoromethylsulfonyl, trifluoromethylthio and pentafluorosulfanyl containing (1,3,4-oxadiazol-2-yl)benzamides against drug-resistant Gram-positive bacteria” (RSC Med Chem, 2020)
Values after ≈ are worked out from the molar mass of the structure shown. Active and inactive are the calls of the source. The rule behind the calls is not given here.

Key:
Staphylococcus aureus [1] = test: Antibacterial activity against methicillin-resistant Staphylococcus aureus ATCC 33592 assessed as reduction in bacterial count at 3 x MIC incubated upto 24 hrs by time kill analysis; type: functional; details: time hrs <=24
Procedure, shortened: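 Time-kill assay. […] Samples taken at 0, 2, 4, 8, 12 and 24 h, serially diluted in PBS and plated on tryptic soy agar. Viable CFU/mL counted after 18-20 h at 37 °C.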

Staphylococcus aureus [2] = test: Antibacterial activity against vancomycin-resistant Staphylococcus aureus 12 assessed as inhibition of visible bacterial growth incubated for 18 to 20 hrs by CLSI method; type: functional; details: time 18-20 hrs
Procedure, shortened: (§1)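 CLSI broth microdilution. Strains grown aerobically overnight on tryptic soy agar at 37 °C, adjusted to 0.5 McFarland and diluted in cation-adjusted Mueller–Hinton broth to about 5×10^5 CFU/mL. Compounds and control drugs serially diluted across the plate. Incubated aerobically at 37 °C for 18-20 h. MIC is the lowest concentration with no visible growth.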

Acinetobacter baumannii = test: Antibacterial activity against Acinetobacter baumannii ATCC 19606 RW4 assessed as inhibition of visible bacterial growth at 16 ug/ml incubated for 18 to 20 hrs by CLSI method; type: functional, organism-based; details: ATCC 19606 = CIP 70.34 = JCM 6841 RW4, dose 16.0 µg/ml, time 18-20 hrs; procedure, shortened: as §1
Staphylococcus aureus [3] = test: Antibacterial activity against methicillin-resistant Staphylococcus aureus NRS123 assessed as inhibition of visible bacterial growth incubated for 18 to 20 hrs by CLSI method; type: functional; details: time 18-20 hrs; procedure, shortened: as §1
Staphylococcus aureus [4] = test: Antibacterial activity against methicillin-resistant Staphylococcus aureus NRS484 assessed as inhibition of visible bacterial growth incubated for 18 to 20 hrs by CLSI method; type: functional; details: time 18-20 hrs; procedure, shortened: as §1
Staphylococcus aureus [5] = test: Antibacterial activity against methicillin-resistant Staphylococcus aureus NRS385 assessed as inhibition of visible bacterial growth incubated for 18 to 20 hrs by CLSI method; type: functional; details: time 18-20 hrs; procedure, shortened: as §1
Staphylococcus aureus [6] = test: Antibacterial activity against methicillin-resistant Staphylococcus aureus NRS 119 assessed as inhibition of visible bacterial growth incubated for 18 to 20 hrs by CLSI method; type: functional; details: time 18-20 hrs; procedure, shortened: as §1
[7] = Hemolytic activity in human RBC at 32 ug/ml incubated for 60 mins relative to control; type: ADME, cell-based, Erythrocyte; details: red blood cells (erythrocytes), at 32 µg/mL, read-out: Activity
Procedure, shortened: (§2)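 Single-donor human erythrocytes as a 5% v/v suspension in PBS. Compounds serially diluted in PBS, in triplicate, and incubated with RBCs at 37 °C for 60 min. PBS served as the negative control and Triton-X as the positive control. Samples spun at 4,000 rpm for 5 min and supernatant absorbance read at 540 nm. Percent hemolysis = 100×(sample−negative)/(positive−negative).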

Staphylococcus aureus [8] = test: Antibacterial activity against methicillin-sensitive Staphylococcus aureus NRS 107 assessed as inhibition of visible bacterial growth incubated for 18 to 20 hrs by CLSI method; type: functional; details: time 18-20 hrs; procedure, shortened: as §1
[9] = Hemolytic activity in human RBC at 128 ug/ml incubated for 60 mins relative to control; type: ADME, cell-based, Erythrocyte; details: red blood cells (erythrocytes), dose 128 µg/ml, read-out: Activity; procedure, shortened: as §2
Staphylococcus aureus [10] = test: Antibacterial activity against methicillin-resistant Staphylococcus aureus NRS386 assessed as inhibition of visible bacterial growth incubated for 18 to 20 hrs by CLSI method; type: functional; details: time 18-20 hrs; procedure, shortened: as §1
Staphylococcus aureus [11] = test: Antibacterial activity against methicillin-resistant Staphylococcus aureus NRS384 assessed as inhibition of visible bacterial growth incubated for 18 to 20 hrs by CLSI method; type: functional; details: time 18-20 hrs; procedure, shortened: as §1
J774 = test: Cytotoxicity against mouse J774 cells assessed as reduction in cell viability at 32 ug/ml incubated for 24 hrs by MTS assay; type: cell-based; details: j774, 24 h, dose 32 µg/ml
Staphylococcus aureus [12] = test: Bacteriostatic activity against methicillin-resistant Staphylococcus aureus ATCC 33592 assessed as reduction in bacterial growth incubated for 18 hrs by CLSI method; type: functional
Enterococcus faecalis = test: Antibacterial activity against vancomycin- resistant Enterococcus faecalis ATCC 700221 assessed as inhibition of visible bacterial growth incubated for 18 to 20 hrs by CLSI method; type: functional; details: time 18-20 hrs; procedure, shortened: as §1
Streptococcus pneumoniae [13] = test: Antibacterial activity against cephalosporin-resistant Streptococcus pneumoniae ATCC 51916 assessed as inhibition of visible bacterial growth incubated for 18 to 20 hrs by CLSI method; type: functional; details: time 18-20 hrs; procedure, shortened: as §1
Escherichia coli = test: Antibacterial activity against Escherichia coli ATCC 25404 assessed as inhibition of visible bacterial growth at 16 ug/ml incubated for 18 to 20 hrs by CLSI method; type: functional, organism-based; details: B ATCC 25404, dose 16.0 µg/ml, time 18-20 hrs; procedure, shortened: as §1
Staphylococcus aureus [14] = test: Antibacterial activity against methicillin-resistant Staphylococcus aureus NRS383 assessed as inhibition of visible bacterial growth incubated for 18 to 20 hrs by CLSI method; type: functional; details: time 18-20 hrs; procedure, shortened: as §1
Staphylococcus aureus [15] = test: Synergistic antibacterial activity against methicillin-resistant Staphylococcus aureus ATCC 33592 assessed as fractional inhibitory concentration index in presence of Vancomycin; type: functional
Listeria monocytogenes = test: Antibacterial activity against Listeria monocytogenes ATCC 19111 assessed as inhibition of visible bacterial growth incubated for 18 to 20 hrs by CLSI method; type: functional; details: time 18-20 hrs
Procedure, shortened: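 Broth microdilution per CLSI. Strains grown aerobically overnight on TSA at 37 °C, suspended to 0.5 McFarland, diluted in CAMHB to about 5×10^5 CFU/mL. Agents serially diluted across plate; aerobic incubation 37 °C for 18-20 h. MIC = lowest concentration completely preventing visible growth.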

Staphylococcus aureus [16] = test: Synergistic antibacterial activity against methicillin-resistant Staphylococcus aureus ATCC 33592 assessed as fractional inhibitory concentration index in presence of methicillin by checkerboard assay; type: functional
Staphylococcus aureus [17] = test: Antibacterial activity against vancomycin-resistant Staphylococcus aureus 10 assessed as inhibition of visible bacterial growth incubated for 18 to 20 hrs by CLSI method; type: functional; details: time 18-20 hrs; procedure, shortened: as §1
Pseudomonas aeruginosa = test: Antibacterial activity against Pseudomonas aeruginosa ATCC 27853 assessed as inhibition of visible bacterial growth at 16 ug/ml incubated for 18 to 20 hrs by CLSI method; type: functional, organism-based; details: dose 16.0 µg/ml, time 18-20 hrs; procedure, shortened: as §1
Staphylococcus aureus [18] = test: Antibacterial activity against methicillin-resistant Staphylococcus aureus NRS483 assessed as inhibition of visible bacterial growth incubated for 18 to 20 hrs by CLSI method; type: functional; details: time 18-20 hrs; procedure, shortened: as §1
Caco-2 = test: Cytotoxicity against human Caco2 cells assessed as reduction in cell viability at 128 ug/ml incubated for 2 hrs by MTS assay; type: cell-based; details: caco-2, 2 h, dose 128 µg/ml
Staphylococcus aureus [19] = test: Antibacterial activity against methicillin-resistant Staphylococcus aureus USA400 infected in mouse J774 cells assessed as log reduction in intracellular growth at 16 ug/ml incubated for 18 to 22 hrs; type: functional; details: dose 16 µg/ml; time 18-22 hrs
Procedure, shortened: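 J774 murine macrophages grown in DMEM with 10% FBS at 37 °C, 5% CO2. Cells infected with MRSA USA400 at MOI about 10:1 for 1 h, then washed with gentamicin to remove extracellular bacteria. Agents added at 8 or 16 μg/mL in triplicate, with DMSO vehicle control, for 24 h. Cells lysed with 0.1% Triton-X, lysates plated on tryptic soy agar, and CFU counted after 18-22 h at 37 °C. Analysed by two-way ANOVA with Dunnett's test.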

Streptococcus pneumoniae [20] = test: Antibacterial activity against […] Streptococcus pneumoniae ATCC 700677 assessed as inhibition of visible bacterial growth incubated for 18 to 20 hrs by CLSI method; type: functional; details: time 18-20 hrs; procedure, shortened: as §1

**Q.** What does the source list for `O=C(Nc1nnc(-c2cccs2)o1)c1ccc(S(=O)(=O)C(F)(F)F)cc1`?
**A.** Activity (Staphylococcus aureus [1]): 1.04 log10CFU/ml; MIC (Staphylococcus aureus [2]): 8 µg/mL (≈ 19.8 µM); inhibition (Acinetobacter baumannii): inactive; MIC (Staphylococcus aureus [3]): 4 µg/mL (≈ 9.92 µM); MIC (Staphylococcus aureus [4]): 4 µg/mL (≈ 9.92 µM); MIC (Staphylococcus aureus [5]): 8 µg/mL (≈ 19.8 µM); MIC (Staphylococcus aureus [6]): 8 µg/mL (≈ 19.8 µM); hemolysis at 1 h, 32 ug/ml [7]: 23%; MIC (Staphylococcus aureus [8]): 4 µg/mL (≈ 9.92 µM); hemolysis at 1 h, 128 ug/ml [9]: 37%; MIC (Staphylococcus aureus [10]): 4 µg/mL (≈ 9.92 µM); MIC (Staphylococcus aureus [11]): 4 µg/mL (≈ 9.92 µM); Activity (J774): Non-Toxic; MBC (Staphylococcus aureus [12]): > 128 µg/mL; MIC (Enterococcus faecalis): 4 µg/mL (≈ 9.92 µM); MIC (Streptococcus pneumoniae [13]): 2 µg/mL (≈ 4.96 µM); inhibition (Escherichia coli): inactive; MIC (Staphylococcus aureus [14]): 8 µg/mL (≈ 19.8 µM); fractional inhibitory concentration index (FICI) (Staphylococcus aureus [15]): 1.03; MIC (Listeria monocytogenes): 2 µg/mL (≈ 4.96 µM); fractional inhibitory concentration index (FICI) (Staphylococcus aureus [16]): 0.53; MIC (Staphylococcus aureus [17]): 4 µg/mL (≈ 9.92 µM); inhibition (Pseudomonas aeruginosa): inactive; MIC (Staphylococcus aureus [18]): 4 µg/mL (≈ 9.92 µM); Activity (Caco-2): Non-Toxic; Activity (Staphylococcus aureus [19]): 0.6 log10CFU/ml; MIC (Streptococcus pneumoniae [20]): 1 µg/mL (≈ 2.48 µM)
